Km, Vmax and Substrate efficiency data for 6 compounds are collected here from ChEMBL document CHEMBL1121798, “Puromycin analogues. Effect of aryl-substituted puromycin analogues on the ribosomal peptidyltransferase reaction” (J Med Chem, 1981).

Calls of active or inactive are those of the source. No cut-off for these calls is given here.

Experiment [1] relates to Escherichia coli. The experiment can be described thus: Michaelis constant (Km) in the peptidyltransferase reaction. It is filed as functional. In outline:
(§1)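 E. coli ribosomes (washed, 2.78 A260 units) loaded with Ac[14C]Phe-tRNA (21 pmol) in 100 mM Tris-Cl pH 7.5, 100 mM NH4Cl, 15 mM Mg(OAc)2, 0.65 mM DTT, 1.2 mM GTP, FWR, poly(U), 28 °C for 8 min. Analogue then added as acceptor. Radiolabelled product counted and blank-corrected. Duplicates at five substrate concentrations. Km/Vmax from double-reciprocal plots by Wilkinson analysis.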

The subject of experiment [2] is Escherichia coli. The experiment can be described thus: Vmax in the peptidyltransferase reaction. It is filed as functional. The method, boiled down:
as §1

Experiment [3] deals with Escherichia coli. As to the kind of experiment: Compound was evaluated for the substrate activity in the peptidyltransferase reaction of Escherichia coli ribosomes.
The subject of experiment [4] is Escherichia coli. The experiment can be described thus: Michaelis constant (Km) in the peptidyltransferase reaction; Inactive. It is filed as functional. The method, boiled down: as §1

For orientation: Km means the concentration of substrate that gives half-maximal velocity. A word on the Vmax: it is the top rate of the reaction or transport when substrate is in excess. Consider `COc1ccc(C[C@H](N)C(=O)N[C@H]2[C@@H](O)[C@H](n3cnc4c(N(C)C)ncnc43)O[C@@H]2CO)cc1`, for which the Km with Escherichia coli [1] was 134 µM. Besides, in the experiment with Escherichia coli [2], the Vmax stood at 0.99 pmol/min. The Substrate efficiency in the experiment on Escherichia coli [3] was determined as 100%.
Turning to `CN(C)c1ncnc2c1ncn2C1OC(CO)C(NC(=O)C(N)Cc2ccc(N)cc2)C1O` (stereo unspecified), the Km with Escherichia coli [1] stood at 120 µM. In addition, the Vmax in the experiment with Escherichia coli [2] was found to be 0.79 pmol/min. In addition, the Substrate efficiency with Escherichia coli [3] turned out to be 89%.
For `CCCC(=O)Nc1ccc(CC(N)C(=O)NC2C(CO)OC(n3cnc4c(N(C)C)ncnc43)C2O)cc1` (stereo unspecified) the same measures were 367 µM, 0.53 pmol/min and 19.5%.
Regarding `CN(C)c1ncnc2c1ncn2C1OC(CO)C(NC(=O)C(N)Cc2ccc([N+](=O)[O-])cc2)C1O` (stereo unspecified), the Km with Escherichia coli [1] was 255 µM. Besides, the Vmax in the experiment with Escherichia coli [2] stood at 0.39 pmol/min. The same compound yielded a Substrate efficiency with Escherichia coli [3] of 20.7%.
In the case of `CC(=O)Nc1ccc(CC(N)C(=O)NC2C(CO)OC(n3cnc4c(N(C)C)ncnc43)C2O)cc1` (stereo unspecified), the Km in the experiment with Escherichia coli [1] came to 256 µM. Besides, the Vmax in the experiment with Escherichia coli [2] amounted to 0.45 pmol/min. The Substrate efficiency in the experiment with Escherichia coli [3] was found to be 23.7%.
For `CN(C)c1ncnc2c1ncn2C1OC(CO)C(NC(=O)C(N)Cc2ccc(NC(=O)CBr)cc2)C1O` (stereo unspecified), the Km result in the experiment with Escherichia coli [4] was “inactive”.
